Assay results: ChEMBL document CHEMBL2384961, “Geranylated flavonoids displaying SARS-CoV papain-like protease inhibition from the fruits of Paulownia tomentosa” (Bioorg Med Chem, 2013)

How the values were obtained:
[1] = (§1) Inhibition of SARS coronavirus papain-like protease (1541 to 1855 amino acids) expressed in Escherichia coli BL21 (DE3) using Z-RLRGG-AMC as substrate by fluorogenic assay; design: species or system Severe acute respiratory syndrome-related coronavirus
Procedure, shortened: (§2)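 Protease domain construct His-tagged, purified by nickel affinity, ion-exchange and gel filtration, tag removed by TEV. […] AMC release followed continuously at ex 360/em 460 nm. IC50 is the concentration giving 50% activity loss; three repeat experiments, standard deviation.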

[2] = test system: Severe acute respiratory syndrome-related coronavirus; assay: as §1; procedure, shortened: as §2
[3] = Mixed-type of inhibition of SARS coronavirus papain-like protease (1541 to 1855 amino acids) expressed in Escherichia coli BL21 (DE3) using Z-RLRGG-AMC as substrate by Dixon plot analysis; design: species or system Severe acute respiratory syndrome-related coronavirus

SMILES | IC50 [1] | inhibition [2] | Ki [3]
CC(C)(O)CCCC1(C)CCc2c(cc3c(c2O)C(=O)C[C@@H](c2ccc(O)c(O)c2)O3)O1 (some centres undefined) | 6.2 µM | Dose-dependent effect | 4.8 µM
COc1cc([C@@H]2CC(=O)c3c(cc4c(c3O)CCC(C)(CCCC(C)(C)O)O4)O2)cc(OC)c1O (some centres undefined) | 12.5 µM | Dose-dependent effect | 13 µM
CC(C)=CCC/C(C)=C/Cc1c(O)cc2c(c1O)C(=O)C[C@@H](c1ccc(O)cc1)O2 [BONANNIONE A] | 14.4 µM | Dose-dependent effect | 7.8 µM
COc1cc([C@@H]2CC(=O)c3c(cc(O)c(C/C=C(\C)CCC=C(C)C)c3O)O2)ccc1O | 13.2 µM | Dose-dependent effect | 7.1 µM
COc1cc([C@@H]2CC(=O)c3c(cc(O)c(C/C=C(\C)CCC=C(C)C)c3O)O2)cc(OC)c1O | 13.9 µM | Dose-dependent effect | 8.4 µM
COc1cc([C@H]2Oc3cc(O)c(C/C=C(\C)CCC=C(C)C)c(O)c3C(=O)[C@@H]2O)ccc1O | 9.5 µM | Dose-dependent effect | 6.6 µM
COc1ccc([C@H]2Oc3cc(O)c(C/C=C(\C)CCC=C(C)C)c(O)c3C(=O)[C@@H]2O)cc1O | 9.2 µM | Dose-dependent effect | 6.3 µM
CC(C)=CCC/C(C)=C/Cc1c(O)cc2c(c1O)C(=O)C[C@@H](c1ccc(O)c(O)c1)O2 [NYMPHAEOL A] | 10.4 µM | Dose-dependent effect | 5.1 µM
COc1ccc([C@@H]2CC(=O)c3c(cc(O)c(C/C=C(\C)CCC=C(C)C)c3O)O2)cc1O | 12.7 µM | Dose-dependent effect | 6.9 µM
COc1cc([C@H]2Oc3cc4c(c(O)c3C(=O)[C@@H]2O)CCC(C)(CCCC(C)(C)O)O4)ccc1O (some centres undefined) | 5 µM | Dose-dependent effect | 3.7 µM
COc1cc([C@@H]2CC(=O)c3c(cc4c(c3O)CCC(C)(CCCC(C)(C)O)O4)O2)cc(O)c1OC (some centres undefined) | 11.6 µM | Dose-dependent effect | 5 µM
COc1ccc([C@@H]2CC(=O)c3c(cc4c(c3O)CCC(C)(CCCC(C)(C)O)O4)O2)cc1O (some centres undefined) | – | Dose-dependent effect | –
